Measurements taken from ChEMBL document CHEMBL1139414, “Conformationally constrained analogues of diacylglycerol. 29. Cells sort diacylglycerol-lactone chemical zip codes to produce diverse and selective biological activities” (J Med Chem, 2008).
pKi: −log10 of the molar value.

Legend:
[1] = target: Protein kinase C alpha type (Mus musculus, UniProt P20444); experiment: Displacement of [3H]PDBu form mouse PKCalpha by scintillation counting
Procedure, shortened: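 Partially purified mouse PKCα; competition with [³H]PDBU. ID50 obtained by fitting a sigmoidal competition curve and converted to Ki = ID50/(1+L/Kd). Pure compounds tested at 6–7 concentrations; crude library compounds at a single 1 μM concentration. Triplicates per concentration, at least three experiments; mean ± SEM.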

[2] = target: T1, Ras guanyl-releasing protein 3 (Homo sapiens, UniProt Q8IV61); experiment: Binding affinity to RasGRP3
T1 sequence (Q8IV61 whole entry): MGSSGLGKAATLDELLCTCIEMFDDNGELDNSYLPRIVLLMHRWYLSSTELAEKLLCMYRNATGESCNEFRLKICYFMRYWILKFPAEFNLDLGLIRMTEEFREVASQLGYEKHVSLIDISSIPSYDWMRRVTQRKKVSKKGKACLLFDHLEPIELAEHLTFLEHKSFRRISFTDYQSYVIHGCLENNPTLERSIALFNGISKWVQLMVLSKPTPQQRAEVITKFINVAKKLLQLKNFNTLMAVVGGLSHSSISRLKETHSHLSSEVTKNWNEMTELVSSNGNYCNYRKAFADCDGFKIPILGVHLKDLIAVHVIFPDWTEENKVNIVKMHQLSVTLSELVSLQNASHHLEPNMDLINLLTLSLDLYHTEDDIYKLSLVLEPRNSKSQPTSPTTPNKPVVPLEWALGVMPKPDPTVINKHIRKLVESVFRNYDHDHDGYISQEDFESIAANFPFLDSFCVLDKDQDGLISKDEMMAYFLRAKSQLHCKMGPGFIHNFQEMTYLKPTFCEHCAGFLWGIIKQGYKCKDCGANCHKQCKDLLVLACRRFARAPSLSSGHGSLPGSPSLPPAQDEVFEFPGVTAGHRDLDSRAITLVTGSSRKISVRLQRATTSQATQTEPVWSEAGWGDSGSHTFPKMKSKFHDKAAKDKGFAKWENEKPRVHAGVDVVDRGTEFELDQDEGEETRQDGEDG

Row | SMILES | pKi [1] | pKi [2]
1 | CN(C)c1cccc(C(=O)OCC2(CO)C/C(=C\c3cccc([N+](=O)[O-])c3)C(=O)O2)c1 (racemic) | 7.20 | 8.28
2 | CN(C)c1ccc(C(=O)OCC2(CO)C/C(=C\c3cccc([N+](=O)[O-])c3)C(=O)O2)cc1 (racemic) | 7.14 | 8.10
3 | CN(C)c1cccc(C(=O)OCC2(CO)C/C(=C\c3ccccc3[N+](=O)[O-])C(=O)O2)c1 (racemic) | 6.94 | 7.79
4 | CC(C)(C)CC(=O)OCC1(CO)C/C(=C/c2ccc(F)c(Br)c2)C(=O)O1 (racemic) | 7.71 | –
5 | CC(C)C(=O)OCC1(CO)C/C(=C/c2cccc(C(F)(F)F)c2)C(=O)O1 (racemic) | 7.15 | –
6 | CCCCCC/C=C1/CC(CO)(COC(=O)c2ccc(N(C)C)cc2)OC1=O (racemic) | 6.88 | –
7 | CCCCCC/C=C1/CC(CO)(COC(=O)c2ccc(C)cc2)OC1=O (racemic) | 7.22 | –
8 | CCCCCCC(=O)OCC1(CO)C/C(=C/C2CCCCC2)C(=O)O1 (racemic) | 7.11 | –
9 | CC(C)C(=O)OCC1(CO)C/C(=C/c2cc(C(F)(F)F)cc(C(F)(F)F)c2)C(=O)O1 (racemic) | 7.08 | –
10 | CCCCCCC(=O)OCC1(CO)C/C(=C/c2ccc(N(C)C)cc2)C(=O)O1 (racemic) | 6.45 | –
11 | Cc1cc(C)c(C(=O)OCC2(CO)C/C(=C/C3CCCCC3)C(=O)O2)c(C)c1 (racemic) | 7.16 | –
12 | CCCCCC/C=C1/CC(CO)(COC(=O)c2c(C)cc(C)cc2C)OC1=O (racemic) | 7.38 | –
13 | CC(C)(C)CC(=O)OCC1(CO)C/C(=C/c2ccc(Cl)c(F)c2)C(=O)O1 (racemic) | 7.35 | –
14 | CCCCC(/C=C1/CC(CO)(COC(=O)c2ccc(OC)cc2)OC1=O)CC (racemic) | 6.63 | –
15 | CC(CC(=O)OCC1(CO)C/C(=C/c2ccc(Br)cc2)C(=O)O1)CC(C)(C)C (racemic) | 7.56 | –
16 | CC(C)(C)CC(=O)OCC1(CO)C/C(=C/c2ccc(OC(F)(F)F)cc2)C(=O)O1 (racemic) | 7.61 | –
17 | CCCCCC/C=C1/CC(CO)(COC(=O)C2CCCCC2)OC1=O (racemic) | 7.54 | –
18 | COc1ccc(/C=C2\CC(CO)(COC(=O)c3c(C)cc(C)cc3C)OC2=O)cc1 (racemic; form 1) | 8.43 | –
19 | O=C1OC(CO)(COC(=O)c2ccc(C(F)(F)F)cc2)C/C1=C/C1CCCCC1 (racemic) | 6.98 | –
20 | Cc1cc(C)c(C(=O)OCC2(CO)C/C(=C/c3ccc(N(C)C)cc3)C(=O)O2)c(C)c1 (racemic) | 6.29 | –
21 | CC(C)(C)C(=O)OCC1(CO)C/C(=C/c2ccc(F)c(Br)c2)C(=O)O1 (racemic) | 7.71 | –
22 | CCCCCC/C=C1/CC(CO)(COC(=O)c2c(C(C)C)cc(C(C)C)cc2C(C)C)OC1=O (racemic; form 1) | 8.60 | –
23 | O=C1OC(CO)(COC(=O)c2ccc([N+](=O)[O-])cc2)C/C1=C\c1ccc([N+](=O)[O-])cc1 (racemic; form 2) | 6.90 | 8.65
24 | CCCCC(/C=C1/CC(CO)(COC(=O)c2ccc([N+](=O)[O-])cc2)OC1=O)CC (racemic; form 2) | 6.48 | –
25 | CN(C)c1ccc(/C=C2/CC(CO)(COC(=O)C3CCCCC3)OC2=O)cc1 (racemic) | 6.43 | –
26 | CC(C)(C)CC(=O)OCC1(CO)C/C(=C/c2ccc(F)c(Cl)c2)C(=O)O1 (racemic) | 7.58 | –
27 | CC(CC(=O)OCC1(CO)C/C(=C/c2ccc(OC(F)(F)F)cc2)C(=O)O1)CC(C)(C)C (racemic) | 7.69 | –
28 | CC(C)(C)CC(=O)OCC1(CO)C/C(=C/c2cc(C(F)(F)F)cc(C(F)(F)F)c2)C(=O)O1 (racemic) | 7.29 | –

Continued, values first:

Row | pKi [1] | pKi [2] | SMILES
29 | 7.26 | 7.84 | CN(C)c1ccc(C(=O)OCC2(CO)C/C(=C\c3ccccc3[N+](=O)[O-])C(=O)O2)cc1 (racemic)
30 | 7.41 | 8.74 | CN(C)c1ccccc1C(=O)OCC1(CO)C/C(=C\c2ccc([N+](=O)[O-])cc2)C(=O)O1 (racemic)
31 | 7.50 | 8.64 | CN(C)c1cccc(C(=O)OCC2(CO)C/C(=C\c3ccc([N+](=O)[O-])cc3)C(=O)O2)c1 (racemic)
32 | 7.36 | 8.41 | CN(C)c1ccccc1C(=O)OCC1(CO)C/C(=C\c2cccc([N+](=O)[O-])c2)C(=O)O1 (racemic)
33 | 6.99 | 8.33 | CN(C)c1ccc(/C=C2\CC(CO)(COC(=O)c3ccc(N(C)C)cc3)OC2=O)cc1 (racemic; form 1)
34 | 6.87 | 8.03 | CN(C)c1ccccc1C(=O)OCC1(CO)C/C(=C\c2ccccc2[N+](=O)[O-])C(=O)O1 (racemic)
35 | 6.60 | – | CN(C)c1ccc(C(=O)OCC2(CO)C/C(=C/c3ccccc3)C(=O)O2)cc1 (racemic)
36 | 7.89 | – | CCCCC(CC)C(=O)OCC1(CO)C/C(=C\c2ccc(N(C)C)cc2)C(=O)O1 (racemic; form 1)
37 | 7.35 | – | CCC(C(=O)OCC1(CO)C/C(=C/c2ccc(Cl)c(F)c2)C(=O)O1)c1ccccc1 (racemic)
38 | 7.04 | – | O=C1OC(CO)(COC(=O)C(c2ccccc2)c2ccccc2)C/C1=C/c1ccc(Cl)c(F)c1 (racemic)
39 | 8.26 | – | CCCC(CCC)C(=O)OCC1(CO)C/C(=C\c2ccc(F)cc2)C(=O)O1 (racemic; form 1)
40 | 7.06 | – | CC(C)C(=O)OCC1(CO)C/C(=C/c2ccc(Cl)c(F)c2)C(=O)O1 (racemic)
41 | 6.26 | – | COc1ccc(/C=C2/CC(CO)(COC(=O)c3ccc([N+](=O)[O-])cc3)OC2=O)cc1 (racemic)
42 | 7.96 | – | CCCCC(CC)C(=O)OCC1(CO)C/C(=C/c2ccc(F)c(Cl)c2)C(=O)O1 (racemic)
43 | 7.06 | – | COc1ccc(C(=O)OCC2(CO)C/C(=C/c3ccc(C(F)(F)F)cc3)C(=O)O2)cc1 (racemic)
44 | 7.78 | – | CCCC(CCC)C(=O)OCC1(CO)C/C(=C\c2ccc(C(F)(F)F)cc2)C(=O)O1 (racemic; form 2)
45 | 6.97 | – | CCC(C(=O)OCC1(CO)C/C(=C\c2ccc(-c3ccc(C(F)(F)F)cc3)cc2)C(=O)O1)c1ccccc1 (racemic; form 1)
46 | 7.82 | – | CCCCC(CC)C(=O)OCC1(CO)C/C(=C/c2ccc(OC(F)(F)F)cc2)C(=O)O1 (racemic)
47 | 6.18 | – | CN(C)c1ccc(/C=C2/CC(CO)(COC(=O)c3ccccc3)OC2=O)cc1 (racemic)
48 | 7.61 | – | CC(C)(C)CC(=O)OCC1(CO)C/C(=C/c2ccc(C(F)(F)F)cc2)C(=O)O1 (racemic)

Row | pKi [1] | pKi [2] | SMILES
49 | 7.13 | – | CCCCC(CC)C(=O)OCC1(CO)C/C(=C/c2ccc([N+](=O)[O-])cc2)C(=O)O1 (racemic)
50 | 7.39 | – | CCCC(CCC)C(=O)OCC1(CO)C/C(=C/c2ccc(-c3ccc(C(F)(F)F)cc3)cc2)C(=O)O1 (racemic)
51 | 7.14 | – | CC(C)C(=O)OCC1(CO)C/C(=C/c2ccc(Br)cc2)C(=O)O1 (racemic)
52 | 6.96 | – | O=C1OC(CO)(COC(=O)C2CCCCC2)C/C1=C/c1ccccc1 (racemic)
53 | 6.50 | – | O=C1OC(CO)(COC(=O)c2ccccc2)C/C1=C/c1ccc([N+](=O)[O-])cc1 (racemic)
54 | 8.61 | – | CCCC(CCC)C(=O)OCC1(CO)C/C(=C\c2ccc(F)c(Cl)c2)C(=O)O1 (racemic; form 1)
55 | 5.91 | – | CN(C)c1ccc(/C=C2\CC(CO)(COC(=O)c3ccc([N+](=O)[O-])cc3)OC2=O)cc1 (racemic; form 2)
56 | 7.67 | – | CCCC(CCC)C(=O)OCC1(CO)C/C(=C\c2ccc(Cl)c(F)c2)C(=O)O1 (racemic; form 2)
57 | 7.32 | – | CCC(C(=O)OCC1(CO)C/C(=C/c2ccc(Cl)cc2)C(=O)O1)c1ccccc1 (racemic)
58 | 6.75 | – | O=C1OC(CO)(COC(=O)c2ccc(C(F)(F)F)cc2)C/C1=C/c1ccc([N+](=O)[O-])cc1 (racemic)
59 | 6.74 | – | COc1ccc(/C=C2/CC(CO)(COC(=O)c3ccc(C)cc3)OC2=O)cc1 (racemic)
60 | 6.90 | 8.42 | CN(C)c1ccc(C(=O)OCC2(CO)C/C(=C\c3ccc([N+](=O)[O-])cc3)C(=O)O2)cc1 (racemic; form 1)
61 | 6.44 | – | COc1ccc(/C=C2\CC(CO)(COC(=O)c3ccc(N(C)C)cc3)OC2=O)cc1 (racemic; form 2)
62 | 7.56 | – | CCCCC(CC)C(=O)OCC1(CO)C/C(=C/c2ccc(-c3ccc(C(F)(F)F)cc3)cc2)C(=O)O1 (racemic)
63 | 7.05 | – | CC(C)(C)C(=O)OCC1(CO)C/C(=C/c2ccc(F)cc2)C(=O)O1 (racemic)
64 | 7.38 | – | CCC(C(=O)OCC1(CO)C/C(=C/c2ccc(C(F)(F)F)cc2)C(=O)O1)c1ccccc1 (racemic)
65 | 6.89 | – | COc1ccc(/C=C2\CC(CO)(COC(=O)c3ccc(OC)cc3)OC2=O)cc1 (racemic; form 1)
66 | 7.58 | – | CC(C)(C)C(=O)OCC1(CO)C/C(=C/c2ccc(Br)cc2)C(=O)O1 (racemic)
67 | 7.50 | – | CCC(C(=O)OCC1(CO)C/C(=C/c2ccc(F)c(Cl)c2)C(=O)O1)c1ccccc1 (racemic)
68 | 7.07 | – | CCC(C(=O)OCC1(CO)C/C(=C/c2ccc(F)cc2)C(=O)O1)c1ccccc1 (racemic)
